Data: ChEMBL document CHEMBL4837207, “Discovery of pyrrolo[2,3-d]pyrimidine derivatives as potent Axl inhibitors: Design, synthesis and biological evaluation” (Eur J Med Chem, 2021)

Columns and labels:
[1] = biological target: Hepatocyte growth factor receptor (Homo sapiens, UniProt P08581); test: Inhibition of c-met phosphorylation at Y1234/Y1235 residues in human MKN-45 cells by Western blot analysis; format: cell-based; conditions: dose 2.5-20 nM
How it was run: (§1)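 Cells in exponential growth (BaF3 engineered to stably express constitutively active human wild-type TEL-Axl; MKN-45) exposed to the indicated concentrations for 2 h, then lysed in 1× SDS sample buffer. Phosphorylated proteins detected by Western blot.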

BaF3 [2] = test: Antiproliferative activity against mouse BaF3 stably expressing human TEL-AXL incubated for 72 hrs; format: functional, cell-based; conditions: BaF3, 72 h
MKN-45 = test: Antiproliferative activity against human MKN-45 cells incubated for 72 hrs; format: functional, cell-based; conditions: MKN-45, 72 h
How it was run: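 MKN-45 cells (MET-amplified gastric carcinoma) grown in the supplier-recommended medium and serum, seeded at low density and treated the next day across a concentration range for 72 h. Proliferation read by SRB or CCK-8. IC50 obtained from a four-parameter concentration-response fit; mean ± SD of two independent assays.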

[3] = biological target: Receptor tyrosine-protein kinase erbB-4 (Homo sapiens, UniProt Q15303); test: Inhibition of ERBB4 (unknown origin) by ELISA
[4] = biological target: Vascular endothelial growth factor receptor 1 (Homo sapiens, UniProt P17948); test: Inhibition of VEGFR1 (unknown origin) by ELISA
[5] = biological target: Vascular endothelial growth factor receptor 2 (Homo sapiens, UniProt P35968); test: Inhibition of VEGFR2 (unknown origin) by ELISA
[6] = biological target: Insulin-like growth factor 1 receptor (Homo sapiens, UniProt P08069); test: Inhibition of IGF1R (unknown origin) by ELISA
[7] = biological target: Platelet-derived growth factor receptor alpha (Homo sapiens, UniProt P16234); test: Inhibition of PDGFRalpha (unknown origin) by ELISA
Ephrin type-A receptor 2 = Ephrin type-A receptor 2 (Homo sapiens, UniProt P29317); test: Inhibition of EPHA2 (unknown origin) by ELISA
[8] = Cmax in Sprague-Dawley rat at 3 mg/kg, po via gavage measured up to 24 hrs by LC-MS analysis; format: ADME, organism-based; parameters: route oral, dose 3 mg/kg, time <=24; conditions: in vivo
How it was run: (§2)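 Male Sprague-Dawley rats (n = 3) dosed once by oral gavage at 3 mg/kg as a solution in 5% DMSO/95% (0.5% CMC-Na). Blood sampled at 0.25, 0.5, 1, 2, 4, 6, 8 and 24 h, kept on wet ice, serum separated by centrifugation and stored at -20 °C. Serum levels measured by LC-MS/MS; parameters reported as means.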

[9] = biological target: Proto-oncogene tyrosine-protein kinase Src (Homo sapiens, UniProt P12931); test: Inhibition of SRC (unknown origin) by ELISA
[10] = biological target: Epidermal growth factor receptor (Homo sapiens, UniProt P00533); test: Inhibition of EGFR (unknown origin) by ELISA
[11] = AUC (0 to infinity) in Sprague-Dawley rat at 3 mg/kg, po via gavage measured up to 24 hrs by LC-MS analysis; format: ADME, organism-based; parameters: route oral, dose 3 mg/kg, time <=24; conditions: in vivo; how it was run: as §2
BaF3 [12] = test: Antitumor activity against mouse BaF3 cells stably expressing human TEL-AXL xenografted in nude mouse assessed as tumor growth inhibition at 50 to 100 mg/kg, po administered once daily for 14 consecutive days relative to control; format: functional; conditions: dose 50-100 mg/kg; time 14 day
[13] = Toxicity in nude mouse xenografted with mouse BaF3 cells stably expressing human TEL-AXL assessed as body weight at 10 to 100 mg/kg, po administered once daily for 14 consecutive days; format: organism-based; conditions: in vivo, 336 h, dose 10-100 mg/kg, time 14 day
How it was run: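 BaF3/TEL-Axl cells implanted subcutaneously in nude mice and grown to 700–800 mm³; 1.5 mm³ tumor fragments then transplanted sc into the right flank. At 100–200 mm³, mice were randomized (n = 6 per treated group, 12 vehicle). Oral dosing once daily for 14 days at 10 or 50 mg/kg, with the higher dose raised to 100 mg/kg from day 8. Body weight tracked throughout treatment.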

[14] = biological target: T1, Tyrosine-protein kinase receptor UFO (Mus musculus) (UniProt Q00993); test: Inhibition of AXL in mouse BaF3 cells assessed as reduction in AKT phosphorylation at S473 residue by Western blot analysis; format: cell-based; conditions: dose 0.1-10 nM; how it was run: as §1
T1 sequence (whole entry): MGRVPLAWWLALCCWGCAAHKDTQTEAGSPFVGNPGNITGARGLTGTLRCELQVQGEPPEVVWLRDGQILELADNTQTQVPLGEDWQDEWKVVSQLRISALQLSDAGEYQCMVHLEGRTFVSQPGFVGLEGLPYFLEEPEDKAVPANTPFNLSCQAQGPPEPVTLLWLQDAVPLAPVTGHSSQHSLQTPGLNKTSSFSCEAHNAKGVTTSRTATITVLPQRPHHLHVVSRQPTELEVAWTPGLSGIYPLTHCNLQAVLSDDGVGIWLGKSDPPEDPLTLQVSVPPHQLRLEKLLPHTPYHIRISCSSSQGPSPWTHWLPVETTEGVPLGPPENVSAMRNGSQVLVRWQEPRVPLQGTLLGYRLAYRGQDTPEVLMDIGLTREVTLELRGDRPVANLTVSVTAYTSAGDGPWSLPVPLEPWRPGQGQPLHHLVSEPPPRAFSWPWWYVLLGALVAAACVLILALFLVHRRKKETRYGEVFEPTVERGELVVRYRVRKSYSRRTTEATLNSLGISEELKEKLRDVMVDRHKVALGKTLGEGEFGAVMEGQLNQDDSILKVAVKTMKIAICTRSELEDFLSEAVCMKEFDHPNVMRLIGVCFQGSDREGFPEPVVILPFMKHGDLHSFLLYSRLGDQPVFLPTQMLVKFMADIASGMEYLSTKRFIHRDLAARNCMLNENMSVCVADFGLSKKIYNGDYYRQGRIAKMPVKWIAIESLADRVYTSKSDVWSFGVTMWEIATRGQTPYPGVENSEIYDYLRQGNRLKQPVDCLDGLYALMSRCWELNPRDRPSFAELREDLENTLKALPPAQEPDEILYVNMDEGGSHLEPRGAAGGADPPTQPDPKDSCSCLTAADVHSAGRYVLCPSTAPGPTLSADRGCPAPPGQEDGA

[15] = biological target: T1, Tyrosine-protein kinase receptor UFO (Mus musculus); test: Inhibition of AXL phosphorylation in mouse BaF3 by Western blot analysis; conditions: dose 0.1-10 nM; how it was run: as §1
[16] = biological target: Receptor tyrosine-protein kinase erbB-2 (Homo sapiens, UniProt P04626); test: Inhibition of ERBB2 (unknown origin) by ELISA

Insulin-like growth factor 1 receptor, sequence (P08069 31-736 limits assumed): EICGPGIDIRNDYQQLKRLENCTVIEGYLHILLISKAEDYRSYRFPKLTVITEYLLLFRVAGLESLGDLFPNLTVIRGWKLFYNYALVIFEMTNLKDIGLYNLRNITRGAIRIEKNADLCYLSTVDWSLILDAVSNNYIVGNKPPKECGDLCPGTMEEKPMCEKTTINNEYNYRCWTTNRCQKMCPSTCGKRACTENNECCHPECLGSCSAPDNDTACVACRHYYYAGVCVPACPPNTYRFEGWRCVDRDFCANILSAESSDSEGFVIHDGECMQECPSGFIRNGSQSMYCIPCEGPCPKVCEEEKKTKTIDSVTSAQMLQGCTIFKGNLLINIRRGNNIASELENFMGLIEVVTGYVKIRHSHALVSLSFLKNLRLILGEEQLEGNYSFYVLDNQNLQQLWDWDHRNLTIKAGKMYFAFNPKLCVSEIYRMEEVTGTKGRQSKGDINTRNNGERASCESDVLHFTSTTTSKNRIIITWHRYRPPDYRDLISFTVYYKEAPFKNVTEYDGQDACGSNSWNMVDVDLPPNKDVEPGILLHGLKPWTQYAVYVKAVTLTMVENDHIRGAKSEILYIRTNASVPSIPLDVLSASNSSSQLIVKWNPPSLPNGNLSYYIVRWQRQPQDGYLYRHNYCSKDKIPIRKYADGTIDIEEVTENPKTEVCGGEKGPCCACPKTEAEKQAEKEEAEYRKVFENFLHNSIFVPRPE
Insulin-like growth factor 1 receptor, sequence (P08069 741-1367 limits assumed): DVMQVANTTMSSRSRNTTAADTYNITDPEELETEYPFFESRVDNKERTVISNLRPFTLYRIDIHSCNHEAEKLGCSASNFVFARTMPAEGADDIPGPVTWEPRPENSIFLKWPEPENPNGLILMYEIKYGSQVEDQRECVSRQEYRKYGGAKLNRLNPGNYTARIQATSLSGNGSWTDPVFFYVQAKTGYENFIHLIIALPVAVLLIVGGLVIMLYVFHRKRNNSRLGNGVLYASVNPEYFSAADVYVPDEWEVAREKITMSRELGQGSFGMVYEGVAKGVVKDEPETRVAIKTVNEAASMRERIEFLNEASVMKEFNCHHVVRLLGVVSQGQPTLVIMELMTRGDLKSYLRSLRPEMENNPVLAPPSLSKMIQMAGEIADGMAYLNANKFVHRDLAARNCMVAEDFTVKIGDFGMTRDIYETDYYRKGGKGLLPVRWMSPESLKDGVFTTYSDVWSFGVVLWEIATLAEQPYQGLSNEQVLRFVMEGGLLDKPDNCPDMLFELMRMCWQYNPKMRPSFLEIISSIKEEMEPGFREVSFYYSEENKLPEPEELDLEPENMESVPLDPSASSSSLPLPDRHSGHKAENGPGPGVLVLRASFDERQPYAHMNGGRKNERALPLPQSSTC
Platelet-derived growth factor receptor alpha, sequence (P16234 whole entry): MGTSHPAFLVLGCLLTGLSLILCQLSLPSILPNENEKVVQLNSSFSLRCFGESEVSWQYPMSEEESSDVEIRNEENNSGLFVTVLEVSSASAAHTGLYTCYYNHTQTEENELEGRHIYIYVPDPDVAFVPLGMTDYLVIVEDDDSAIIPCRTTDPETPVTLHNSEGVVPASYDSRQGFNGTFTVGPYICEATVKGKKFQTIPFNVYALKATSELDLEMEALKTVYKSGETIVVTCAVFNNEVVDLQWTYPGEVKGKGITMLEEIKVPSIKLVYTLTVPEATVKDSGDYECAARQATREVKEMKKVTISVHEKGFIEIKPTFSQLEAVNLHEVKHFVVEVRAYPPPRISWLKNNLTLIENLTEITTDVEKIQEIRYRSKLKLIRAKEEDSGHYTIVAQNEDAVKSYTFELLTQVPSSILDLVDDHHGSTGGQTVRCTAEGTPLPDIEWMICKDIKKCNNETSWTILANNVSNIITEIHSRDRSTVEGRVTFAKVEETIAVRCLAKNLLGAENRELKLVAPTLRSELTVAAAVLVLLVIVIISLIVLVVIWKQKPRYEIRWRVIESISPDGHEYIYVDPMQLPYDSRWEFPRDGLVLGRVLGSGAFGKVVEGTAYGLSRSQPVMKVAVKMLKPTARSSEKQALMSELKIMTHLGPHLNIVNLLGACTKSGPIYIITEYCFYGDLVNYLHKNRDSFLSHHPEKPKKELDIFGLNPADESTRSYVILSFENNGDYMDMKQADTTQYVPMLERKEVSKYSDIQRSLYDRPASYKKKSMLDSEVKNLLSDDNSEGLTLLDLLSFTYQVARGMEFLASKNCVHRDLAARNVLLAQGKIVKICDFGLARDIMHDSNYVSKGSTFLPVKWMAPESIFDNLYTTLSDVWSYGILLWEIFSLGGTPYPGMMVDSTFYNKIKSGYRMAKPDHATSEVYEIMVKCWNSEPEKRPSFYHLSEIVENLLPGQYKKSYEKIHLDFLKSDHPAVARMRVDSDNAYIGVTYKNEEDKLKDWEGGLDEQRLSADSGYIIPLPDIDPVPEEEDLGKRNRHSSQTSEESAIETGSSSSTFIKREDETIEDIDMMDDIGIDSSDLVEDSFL
Hepatocyte growth factor receptor, sequence (P08581 whole entry): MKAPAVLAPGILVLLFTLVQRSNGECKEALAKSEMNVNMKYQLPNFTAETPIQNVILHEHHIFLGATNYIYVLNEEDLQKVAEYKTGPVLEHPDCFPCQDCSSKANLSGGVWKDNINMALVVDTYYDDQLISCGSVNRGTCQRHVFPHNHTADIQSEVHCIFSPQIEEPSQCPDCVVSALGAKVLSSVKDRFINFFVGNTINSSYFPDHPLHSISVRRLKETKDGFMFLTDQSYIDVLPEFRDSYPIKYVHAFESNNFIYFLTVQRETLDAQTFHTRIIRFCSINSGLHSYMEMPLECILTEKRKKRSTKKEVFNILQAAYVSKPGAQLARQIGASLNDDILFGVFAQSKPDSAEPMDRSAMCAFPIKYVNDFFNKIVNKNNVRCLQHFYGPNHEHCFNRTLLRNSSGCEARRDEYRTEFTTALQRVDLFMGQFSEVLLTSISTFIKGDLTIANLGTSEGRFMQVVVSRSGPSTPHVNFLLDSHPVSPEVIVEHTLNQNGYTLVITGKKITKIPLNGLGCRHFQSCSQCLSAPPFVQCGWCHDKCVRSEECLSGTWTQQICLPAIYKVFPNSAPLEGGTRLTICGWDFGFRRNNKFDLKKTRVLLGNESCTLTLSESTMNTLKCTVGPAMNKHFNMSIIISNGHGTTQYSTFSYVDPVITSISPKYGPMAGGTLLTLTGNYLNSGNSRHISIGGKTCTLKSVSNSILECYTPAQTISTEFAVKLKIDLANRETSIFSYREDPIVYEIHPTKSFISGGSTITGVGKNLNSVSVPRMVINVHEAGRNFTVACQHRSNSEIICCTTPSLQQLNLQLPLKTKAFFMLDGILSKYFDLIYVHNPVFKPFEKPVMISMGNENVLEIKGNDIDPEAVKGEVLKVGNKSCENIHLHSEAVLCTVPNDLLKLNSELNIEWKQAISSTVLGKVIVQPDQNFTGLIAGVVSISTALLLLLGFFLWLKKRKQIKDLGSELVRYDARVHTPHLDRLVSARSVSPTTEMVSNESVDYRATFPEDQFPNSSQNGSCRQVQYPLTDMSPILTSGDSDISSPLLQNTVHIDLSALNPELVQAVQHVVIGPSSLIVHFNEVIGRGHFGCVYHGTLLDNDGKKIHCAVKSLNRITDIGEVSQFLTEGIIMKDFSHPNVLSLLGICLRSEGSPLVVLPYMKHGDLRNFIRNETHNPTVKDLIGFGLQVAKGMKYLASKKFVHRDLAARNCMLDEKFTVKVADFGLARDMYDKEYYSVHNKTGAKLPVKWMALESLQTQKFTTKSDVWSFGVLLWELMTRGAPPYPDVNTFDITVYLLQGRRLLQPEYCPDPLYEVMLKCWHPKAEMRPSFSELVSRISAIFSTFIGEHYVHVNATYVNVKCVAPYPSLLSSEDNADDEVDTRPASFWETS
Epidermal growth factor receptor, sequence (P00533 whole entry): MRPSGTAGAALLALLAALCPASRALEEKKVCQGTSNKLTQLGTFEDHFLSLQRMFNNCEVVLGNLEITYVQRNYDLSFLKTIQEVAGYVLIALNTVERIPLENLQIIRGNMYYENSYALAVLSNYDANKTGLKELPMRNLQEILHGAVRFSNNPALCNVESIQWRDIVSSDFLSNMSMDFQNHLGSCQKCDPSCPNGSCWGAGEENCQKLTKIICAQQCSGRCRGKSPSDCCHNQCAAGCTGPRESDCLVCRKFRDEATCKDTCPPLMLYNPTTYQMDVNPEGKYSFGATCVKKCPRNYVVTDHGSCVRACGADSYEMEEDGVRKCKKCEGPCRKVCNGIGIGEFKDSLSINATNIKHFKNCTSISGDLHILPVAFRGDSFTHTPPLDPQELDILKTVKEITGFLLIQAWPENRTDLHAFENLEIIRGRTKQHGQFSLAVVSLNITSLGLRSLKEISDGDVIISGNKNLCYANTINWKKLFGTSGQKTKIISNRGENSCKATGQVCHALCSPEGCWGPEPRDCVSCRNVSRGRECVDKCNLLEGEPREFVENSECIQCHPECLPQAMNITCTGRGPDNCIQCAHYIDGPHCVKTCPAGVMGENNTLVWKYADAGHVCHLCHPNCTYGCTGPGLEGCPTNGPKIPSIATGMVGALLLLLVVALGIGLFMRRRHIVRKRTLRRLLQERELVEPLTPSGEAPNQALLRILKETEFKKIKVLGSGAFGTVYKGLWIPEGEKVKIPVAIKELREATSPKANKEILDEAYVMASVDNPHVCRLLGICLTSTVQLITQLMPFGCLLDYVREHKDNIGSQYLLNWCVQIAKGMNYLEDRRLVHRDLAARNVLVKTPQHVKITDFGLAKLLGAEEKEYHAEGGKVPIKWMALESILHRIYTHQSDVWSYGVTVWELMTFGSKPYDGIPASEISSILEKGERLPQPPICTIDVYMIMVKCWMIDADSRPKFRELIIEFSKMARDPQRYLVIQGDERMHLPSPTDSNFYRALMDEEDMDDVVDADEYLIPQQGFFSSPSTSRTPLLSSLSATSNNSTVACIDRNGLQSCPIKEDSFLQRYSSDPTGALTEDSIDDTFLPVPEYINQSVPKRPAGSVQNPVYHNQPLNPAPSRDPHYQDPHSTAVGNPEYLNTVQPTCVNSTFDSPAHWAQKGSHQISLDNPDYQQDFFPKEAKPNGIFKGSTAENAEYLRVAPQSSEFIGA

Structure (SMILES): CC(C)n1cc(C(=O)Nc2cc(F)c(-c3c[nH]c4ncnc(N)c34)cc2F)c(=O)c(-c2ccc(F)cc2)c1
- inhibition [1]: Dose-Dependent Effect
- IC50 (BaF3 [2]): < 1 nM
- IC50 (MKN-45): 13.2 nM
- IC50 [3]: > 1000 nM
- IC50 [4]: > 1000 nM
- IC50 [5]: > 1000 nM
- IC50 [6]: > 1000 nM
- IC50 [7]: > 1000 nM
- IC50 (Ephrin type-A receptor 2): > 500 nM
- Cmax [8]: 14100 ng/mL
- IC50 [9]: > 1000 nM
- IC50 [10]: > 1000 nM
- AUC(0-inf) [11]: 44300 ng·h/mL
- TGI (BaF3 [12]): 67.4%
- Activity [13]: Non-Toxic
- inhibition [14]: Dose-Dependent Effect
- inhibition [15]: Dose-Dependent Effect
- IC50 [16]: > 1000 nM
